Laboratory results: the RNAGym collection of RNA variant scans (doi:10.1126/science.aae0568)
Fewer inactive variants are shown than the library holds.

B1: tRNA (parent)
chain: GUUCCGUUGGCGUAAUGGUAACGCGUCUCCCUCCUAAGGAGAAGACUGCGGGUUCGAGUCCCGUACGGAACG

Variants of: B1
Test: yeast fitness relative to wild type (ratio to wild type); higher = fitter; tRNA-Arg(CCU), competitive growth, 37 C, YPD
In short: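 Genotype frequency changes were the basis for Darwinian fitness relative to wild type. The frequencies came from 100-nucleotide paired-end sequencing of gene amplicons from the start population and each end population of pooled yeast strains with tRNA-Arg(CCU) gene variants at the native locus. Competition ran in YPD at 37°C for 24 hours in six replicates, genotypes needed ≥ 100 starting reads, and estimates < 0.5 were set to 0.5.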

A37G G56A C62A A70G and A36U G51C U53C cannot be ordered by yeast fitness: at most 0.5 for the first, at most 0.5 for the second.

Going from A37U C49U U64A to A36U G52A G63C, the yeast fitness rises from at most 0.5 to 0.558.

First: A37G A40U G58C
Second: A37C U54C
The yeast fitness of the first is lower: 0.729 for the first, 0.799 for the second.

A37G A45U C60U A70G and A37G U53C G58A G68A cannot be ordered by yeast fitness: at most 0.5 for the first, at most 0.5 for the second.

A37U A42G A45U C66U and A37G C61A C66U cannot be ordered by yeast fitness: at most 0.5 for the first, at most 0.5 for the second.

G38A A43G A57C and A37G G39A C62A A69C cannot be ordered by yeast fitness: at most 0.5 for the first, at most 0.5 for the second.

A37G G39A A40G G41A A43G and A36U G50A U59G cannot be ordered by yeast fitness: at most 0.5 for the first, at most 0.5 for the second.

First: A37U U47C G51C G63C
Second: A37G G41C A43U
The yeast fitness of the first is higher: 0.507 for the first, at most 0.5 for the second.

Going from A37U G44A A69C to A37C A45G C49G, the yeast fitness rises from at most 0.5 to 0.578.

A36U G56A C66U and A36U U47G C61A A70U cannot be ordered by yeast fitness: at most 0.5 for the first, at most 0.5 for the second.

Compared with A36U G56A A69U, A37C C46G C62G is higher in yeast fitness: at most 0.5 for the first, 0.654 for the second.

Compared with A36U G38A C49G C60G A70G, G38A A70G is higher in yeast fitness: 0.592 for the first, 0.998 for the second.

Compared with G38A A70C, G38A A70U is higher in yeast fitness: 0.942 for the first, 0.953 for the second.

First: A37G A45G G48A
Second: A37G A45C C46A
The yeast fitness of the first is lower: 0.557 for the first, 0.579 for the second.

First: A37U A40C G58A
Second: A37U U47G A57C
The yeast fitness of the first is higher: 0.591 for the first, at most 0.5 for the second.

Compared with A37C G38C U54C C61U, A37G G44C A57U G63C is lower in yeast fitness: 0.678 for the first, at most 0.5 for the second.

First: A37U A43C U53A U54C
Second: A37C C46U
The yeast fitness of the first is lower: at most 0.5 for the first, 0.946 for the second.

First: A37U G50C C66U
Second: A37U G48C G68U
The yeast fitness of the first is higher: 0.593 for the first, 0.57 for the second.

A36U G44A A70G and A37U C66G cannot be ordered by yeast fitness: at most 0.5 for the first, at most 0.5 for the second.

Compared with A37U A42C C55U A69U, A37G G50C is higher in yeast fitness: at most 0.5 for the first, 0.693 for the second.

First: A36U U47C G52C
Second: A37C A40G
The yeast fitness of the first is lower: at most 0.5 for the first, 0.716 for the second.

G38A A42C A45C C62A and A37G A40G A43G G52C U59G cannot be ordered by yeast fitness: at most 0.5 for the first, at most 0.5 for the second.

First: A37C A57U
Second: A37G C55G C66G
The yeast fitness of the first is higher: 0.633 for the first, at most 0.5 for the second.

First: A37G A42C A65C A69C
Second: A37U U53A G58C
The yeast fitness of the first is higher: 0.616 for the first, at most 0.5 for the second.

Compared with A36U G38A A40G, A37G G51A is higher in yeast fitness: at most 0.5 for the first, 0.704 for the second.

Going from A37G G63C to A37G G63A, the yeast fitness falls from 0.66 to 0.62.

A37C C49U U54G and A37G A42C C55G G68C cannot be ordered by yeast fitness: at most 0.5 for the first, at most 0.5 for the second.

Going from A37U G48C U59C to A37G G48A G50A U59G, the yeast fitness rises from 0.533 to 0.66.

Compared with A37G G52C, A37G G52A is higher in yeast fitness: at most 0.5 for the first, 0.583 for the second.

First: A37U G58A G68A
Second: A37G A40U C55A
The yeast fitness of the first is lower: 0.588 for the first, 0.829 for the second.

Compared with A37U A43U G48C, A37C A45U G51C is lower in yeast fitness: 0.514 for the first, at most 0.5 for the second.

Compared with A37U G44A A70G, A37U G44A A70C is higher in yeast fitness: at most 0.5 for the first, 0.614 for the second.

Going from A36U G50A A69U to A37U C49U C61U, the yeast fitness rises from at most 0.5 to 0.527.

Compared with A37G C66G, A37G C66U is higher in yeast fitness: 0.692 for the first, 0.828 for the second.

Going from A37U A40U G67C to A37G G56A, the yeast fitness rises from 0.563 to 0.825.

First: A37C G38A G63A
Second: A37C C55U G63A G67C
The yeast fitness of the first is lower: 0.549 for the first, 0.617 for the second.

First: A37C G41A
Second: A36U G63C
The yeast fitness of the first is higher: 1.01 for the first, at most 0.5 for the second.

Compared with A37C A43C A65U, A37U U53G is higher in yeast fitness: 0.537 for the first, 0.538 for the second.

First: A37U C49A C62U
Second: A37C C66G
The yeast fitness of the first is lower: 0.579 for the first, 0.586 for the second.

Compared with A37C C66U, G38A C62A C66G is higher in yeast fitness: 0.75 for the first, 0.804 for the second.

A37C G38A C55A A65C and G38A C55U A57G cannot be ordered by yeast fitness: at most 0.5 for the first, at most 0.5 for the second.

Going from A36U G39A A42C G50U G63A to A36U U64C, the yeast fitness rises from 0.535 to 0.581.

Compared with A37C G41A C49U C60G, G38A A45G G52A C61G is higher in yeast fitness: at most 0.5 for the first, 0.679 for the second.

First: A37U G68A
Second: A37G G51C C62G C66U
The yeast fitness of the first is higher: 0.736 for the first, at most 0.5 for the second.

First: A37G G38A
Second: A37G A45C C61G A70U
The yeast fitness of the first is higher: 0.725 for the first, at most 0.5 for the second.

Compared with A37G A45U, A37G A45C is higher in yeast fitness: 0.684 for the first, 0.78 for the second.

Going from A36U U59G A65U to G38A G39A A42G C46G, the yeast fitness rises from at most 0.5 to 0.537.

First: A37C A43C
Second: A37C A43G
The yeast fitness of the first is lower: 0.931 for the first, 0.988 for the second.

First: A37C A43U
Second: A37G A69U
The yeast fitness of the first is higher: 0.992 for the first, 0.856 for the second.

Going from A37G G68A A69G to A37U C49A, the yeast fitness rises from at most 0.5 to 0.712.

Going from A37U C49G to A37U A57C A69U A70C, the yeast fitness rises from 0.652 to 0.775.

Compared with A37C C62U A70U, A37C C60A A70G is higher in yeast fitness: at most 0.5 for the first, 0.592 for the second.

Compared with G38A A40C, G38A A40G is higher in yeast fitness: 0.624 for the first, 0.82 for the second.

A37G C61A G63C and A37C G38C C55U cannot be ordered by yeast fitness: at most 0.5 for the first, at most 0.5 for the second.

Going from A37G U59C to G38A C62A A65U C66U, the yeast fitness falls from 0.741 to at most 0.5.

Compared with A36U C62G G63A, A37G C49G A57C is higher in yeast fitness: 0.569 for the first, 0.798 for the second.

First: G38A G39A
Second: G38A A42U
The yeast fitness of the first is lower: 0.637 for the first, 0.661 for the second.

Compared with G38A A42C, A37U G56A A65C is lower in yeast fitness: 0.734 for the first, 0.5 for the second.

Compared with A37C U47G C62G G68A, A37C G68U is higher in yeast fitness: 0.549 for the first, 0.761 for the second.

Compared with A37C G68A, A37G C55U G56A C66G is lower in yeast fitness: 0.729 for the first, at most 0.5 for the second.

First: A37C A42C
Second: A37U G67C
The yeast fitness of the first is higher: 0.922 for the first, 0.619 for the second.

First: A37U U54C U64A A69U
Second: G38A C49U
The yeast fitness of the first is lower: at most 0.5 for the first, 1.03 for the second.

Compared with G38A A40U G50C C60G A65U, G38A A69U is higher in yeast fitness: at most 0.5 for the first, 1.04 for the second.

Going from A37U U59A to A37C A40U G52C A69G, the yeast fitness falls from 0.706 to at most 0.5.

First: G38A A43G A69C
Second: A37U C46U
The yeast fitness of the first is lower: at most 0.5 for the first, 0.821 for the second.

Compared with A37G G50C U54A C61A, A37G U53C C62G is higher in yeast fitness: at most 0.5 for the first, 0.594 for the second.

Compared with A37C A65G G68U, A37C G44C G52C U59C C66U is lower in yeast fitness: 0.801 for the first, 0.574 for the second.

First: A37U A40U G56C A69U
Second: A37G G39A A69U
The yeast fitness of the first is lower: at most 0.5 for the first, 0.589 for the second.

Compared with A37C G39C C55U C61A, A37U C61A is lower in yeast fitness: 0.532 for the first, at most 0.5 for the second.

First: A37C G44A
Second: G38A C46G G56C
The yeast fitness of the first is higher: 0.776 for the first, at most 0.5 for the second.

First: G38A C49U U54C
Second: A37U A42U C66A A69C
The yeast fitness of the first is lower: at most 0.5 for the first, 0.572 for the second.

Compared with A37C U53A, A37C C46U A65C G67C is lower in yeast fitness: 0.632 for the first, at most 0.5 for the second.

G38A C60U G67C and A37U A45U U47C cannot be ordered by yeast fitness: at most 0.5 for the first, at most 0.5 for the second.

Compared with A37U U47C U53G A69U, A37C A42C C46A is higher in yeast fitness: at most 0.5 for the first, 0.948 for the second.

Going from A37C G41A A70C to A37U G51A, the yeast fitness rises from at most 0.5 to 0.57.

A37G G63C G68C and G38A A40C G56A C60U C61G G67U cannot be ordered by yeast fitness: at most 0.5 for the first, at most 0.5 for the second.

Compared with A37C C49G, A37C A40G G52C U59C A65U C66U is lower in yeast fitness: 0.729 for the first, at most 0.5 for the second.

Going from A37C U47C to A37U G52A A57C C60A, the yeast fitness falls from 0.81 to at most 0.5.

Compared with A37G A45U U59A, A37U A65U is higher in yeast fitness: at most 0.5 for the first, 0.665 for the second.

First: A37G C62G
Second: A37U A69C
The yeast fitness of the first is lower: 0.676 for the first, 0.796 for the second.

Going from A37U A69U to A36U C61G, the yeast fitness falls from 0.723 to 0.698.

Going from A36U G50C to G38A C49A A70U, the yeast fitness rises from 0.587 to 0.729.

Compared with A37G C60A, A37G C60U is lower in yeast fitness: 0.661 for the first, 0.631 for the second.

With A37G C60G the yeast fitness was at most 0.5.
